# The source made the active and inactive calls. The rule behind the calls is not given here.
# How the values were obtained:
# Mus musculus [1] = assay: Immunomodulatory activity in Pseudomonas aeruginosa M57-15 infected C57BL/6 mouse lung assessed as decrease of IL-10 production in CD11b+ cells in lung digest at 0.16 g/kg, po measured after 7 days by flow cytometry; format: functional, organism-based
# Method in brief: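 Lung digest cells (2 × 106) were stimulated for 4 h with 50 ng/ml PMA and 500 ng/ml ionomycin plus 10 μg/ml brefeldin A. They were surface-stained for CD11b/CD11c, fixed in 4% formalin, permeabilized with 0.05% saponin, Fc-blocked, and stained for intracellular TNF-α and IL-10 for flow cytometry. Mice were dosed at 0.16 g/kg by daily oral gavage from 4 days before infection.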
# Mus musculus [2] = assay: Immunomodulatory activity in Pseudomonas aeruginosa M57-15 infected C57BL/6 mouse lung assessed as increase of CD80 expression in CD11b+ Gr1+ cells in lung digest at 0.16 g/kg, po measured after 7 days by flow cytometry; format: functional, organism-based
# Method in brief: (§1)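 Oral gavage of 0.16 g/kg daily (2% methylcellulose vehicle) began 4 days before intratracheal bead infection (1 × 105 to 2 × 10^5 CFU). On days 3, 7 and 14, cells were taken from lavage (0.3 mM EDTA buffer) and from collagenase/DNase lung digest (1 h, 37°C). Cells were stained for CD11b, CD11c, Gr-1, CD4, CD80, MHC-II and MR, with more than 50,000 events acquired. Counts were gated percent × manual cell count.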
# Mus musculus [3] = assay: Immunomodulatory activity in Pseudomonas aeruginosa M57-15 infected C57BL/6 mouse lung assessed as CD11b+c+ cell expression level in lung lavage fluid at 0.16 g/kg, po measured after 14 days by flow cytometry (reference value: 5.42 +/- 5.34 %); format: functional; method in brief: as §1
# Mus musculus [4] = assay: Immunomodulatory activity in Pseudomonas aeruginosa M57-15 infected C57BL/6 mouse lung assessed as CD11b+c+ cell expression level in lung digest at 0.16 g/kg, po measured after 14 days by flow cytometry (reference value: 6.6 +/- 1.86 %); format: functional; method in brief: as §1
# Mus musculus [5] = assay: Immunomodulatory activity in Pseudomonas aeruginosa M57-15 infected C57BL/6 mouse lung assessed as CD11b+c- cell expression level in lung digest at 0.16 g/kg, po measured after 3 days by flow cytometry (reference value: 25.42 +/- 10.57 %); format: functional; method in brief: as §1
# Pseudomonas aeruginosa = assay: Antibacterial activity against Pseudomonas aeruginosa M57-15 infected in C57BL/6 mouse assessed as effect on bacterial burden at 0.16 g/kg, po measured up to 14 days; format: functional, organism-based
# Method in brief: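 Mice got 0.16 g/kg in 2% methylcellulose by daily oral gavage, starting 4 days before infection, or vehicle. Infection was intratracheal with bead-embedded bacteria, 1 × 105 to 2 × 10^5 CFU (about LD10). On days 0, 3, 7 and 14, aliquots of lung lavage and digest were plated on Pseudomonas selection agar and CFU counted manually after overnight growth.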
# Mus musculus [6] = assay: Immunomodulatory activity in Pseudomonas aeruginosa M57-15 infected C57BL/6 mouse lung assessed as CD11b+c+ cell expression level in lung lavage fluid at 0.16 g/kg, po measured after 3 days by flow cytometry (reference value: 2.38 +/- 0.75 %); format: functional; method in brief: as §1
# Mus musculus [7] = assay: Immunomodulatory activity in Pseudomonas aeruginosa M57-15 infected C57BL/6 mouse lung assessed as decrease of IL-10 production in CD11b+ cells in lung lavage fluid at 0.16 g/kg, po measured after 7 days by flow cytometry; format: functional, organism-based
# Method in brief: (§2)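 The first 1-ml lavage wash was frozen at −80°C. Samples diluted 5-fold were incubated 3 h at room temperature with capture beads for a cytometric bead array (IL-12p70, CCL2, TNF-α, IL-10, IFN-γ, IL-6) plus a PE-conjugated detection antibody. Fluorescence was read by flow cytometry against standard curves. Mice had daily oral 0.16 g/kg from 4 days before intratracheal infection.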
# Mus musculus [8] = assay: Immunomodulatory activity in Pseudomonas aeruginosa M57-15 infected C57BL/6 mouse lung assessed as up-regulation of CCR7 expression in CD11+ Gr1- cells in lung digest at 0.16 g/kg, po measured after 7 days by flow cytometry; format: functional, organism-based; method in brief: as §1
# Mus musculus [9] = assay: Immunomodulatory activity in Pseudomonas aeruginosa M57-15 infected C57BL/6 mouse lung assessed as decrease of TNFalpha production in CD11b+ cells in lung lavage fluid at 0.16 g/kg, po measured after 7 days by flow cytometry; format: functional, organism-based; method in brief: as §2
# Mus musculus [10] = assay: Immunomodulatory activity in Pseudomonas aeruginosa M57-15 infected C57BL/6 mouse lung assessed as CD11b-c+ cell expression level in lung lavage fluid at 0.16 g/kg, po measured after 7 days by flow cytometry (reference value: 72.59 +/- 16.30 %); format: functional; method in brief: as §1
# Mus musculus [11] = assay: Immunomodulatory activity in Pseudomonas aeruginosa M57-15 infected C57BL/6 mouse lung assessed as increase of CD4+ T cell in lung lavage fluid at 0.16 g/kg, po measured after 7 to 14 days by flow cytometry; format: functional, organism-based; method in brief: as §1
# Mus musculus [12] = assay: Immunomodulatory activity in Pseudomonas aeruginosa M57-15 infected C57BL/6 mouse lung assessed as increase of MHC2 expression in CD11b+ Gr1+ cells in lung digest at 0.16 g/kg, po measured after 7 days by flow cytometry; format: functional, organism-based; method in brief: as §1
# Mus musculus [13] = assay: Immunomodulatory activity in Pseudomonas aeruginosa M57-15 infected C57BL/6 mouse lung assessed as increase of mannose receptor expression in CD11b+ Gr1+ cells in alveolar space at 0.16 g/kg, po measured after 7 days by flow cytometry; format: functional, organism-based; method in brief: as §1
# Mus musculus [14] = assay: Immunomodulatory activity in Pseudomonas aeruginosa M57-15 infected C57BL/6 mouse lung assessed as decrease of IFN-gamma production in CD11b+ cells in lung lavage fluid at 0.16 g/kg, po measured after 7 days by flow cytometry; format: functional, organism-based; method in brief: as §2
# Mus musculus [15] = assay: Immunomodulatory activity in Pseudomonas aeruginosa M57-15 infected C57BL/6 mouse lung assessed as up-regulation of MHC2 expression in CD11+ Gr1- cells in lung digest at 0.16 g/kg, po measured after 7 days by flow cytometry; format: functional, organism-based; method in brief: as §1
# Mus musculus [16] = assay: Immunomodulatory activity in Pseudomonas aeruginosa M57-15 infected C57BL/6 mouse lung assessed as increase of total cells in lung digest at 0.16 g/kg, po measured after 14 days by flow cytometry; format: functional, organism-based; method in brief: as §1
# Mus musculus [17] = assay: Immunomodulatory activity in Pseudomonas aeruginosa M57-15 infected C57BL/6 mouse lung assessed as increase of mannose receptor expression in CD11b+ Gr1+ cells in lung digest at 0.16 g/kg, po measured after 7 days by flow cytometry; format: functional, organism-based; method in brief: as §1
# Mus musculus [18] = assay: Immunomodulatory activity in Pseudomonas aeruginosa M57-15 infected C57BL/6 mouse lung assessed as reduction of CD11b- and Gr-1+ cells infiltration in lung lavage fluid at 0.16 g/kg, po measured after 7 days by flow cytometry; format: functional, organism-based; conditions: in the assay text read “lung digest” for “lung lavage fluid”; method in brief: as §1
# Mus musculus [19] = assay: Immunomodulatory activity in Pseudomonas aeruginosa M57-15 infected C57BL/6 mouse lung assessed as effect on CD11b+ cells infiltration in lung lavage fluid at 0.16 g/kg, po measured after 7 days by flow cytometry; format: functional, organism-based; method in brief: as §1
# Mus musculus [20] = assay: Immunomodulatory activity in Pseudomonas aeruginosa M57-15 infected C57BL/6 mouse lung assessed as CD11b-c+ cell expression level in lung digest at 0.16 g/kg, po measured after 3 days by flow cytometry (reference value: 19.71 +/- 3.89 %); format: functional; method in brief: as §1
# Mus musculus [21] = assay: Immunomodulatory activity in Pseudomonas aeruginosa M57-15 infected C57BL/6 mouse lung assessed as CD11b-c+ cell expression level in lung digest at 0.16 g/kg, po measured after 7 days by flow cytometry (reference value: 29.15 +/- 3.98 %); format: functional; method in brief: as §1
smiles,measurement,setting,value
CC[C@H]1OC(=O)[C@H](C)[C@@H](O[C@H]2C[C@@](C)(OC)[C@@H](O)[C@H](C)O2)[C@H](C)[C@@H](O[C@@H]2O[C@H](C)C[C@H](N(C)C)[C@H]2O)[C@](C)(O)C[C@@H](C)CN(C)[C@H](C)[C@@H](O)[C@]1(C)O [AZITHROMYCIN],Activity,Mus musculus [1],inactive
same,Activity,Mus musculus [2],Active
same,Activity,Mus musculus [3],5.25%
same,Activity,Mus musculus [4],4.31%
same,Activity,Mus musculus [5],14.42%
same,Activity,Pseudomonas aeruginosa,inactive
same,Activity,Mus musculus [6],2.37%
same,Activity,Mus musculus [7],inactive
same,Activity,Mus musculus [8],Active
same,Activity,Mus musculus [9],Active
same,Activity,Mus musculus [10],38.47%
same,Activity,Mus musculus [11],Active
same,Activity,Mus musculus [12],Active
same,Activity,Mus musculus [13],Active
same,Activity,Mus musculus [14],inactive
same,Activity,Mus musculus [15],Active
same,Activity,Mus musculus [16],Active
same,Activity,Mus musculus [17],Active
same,Activity,Mus musculus [18],Active
same,Activity,Mus musculus [19],Active
same,Activity,Mus musculus [20],20.92%
same,Activity,Mus musculus [21],20.36%

# Source: ChEMBL document CHEMBL1687758, “Azithromycin alters macrophage phenotype and pulmonary compartmentalization during lung infection with Pseudomonas” (2010)
